# Source: PubChem BioAssay (several laboratories)
# KCNQ1 pot: potentiates or activates the human KCNQ1 potassium channel; hit rate 0.35% among 310,000; P51787; CHO-K1 KCNQ1, thallium flux FluxOR fluorescence; stronger effect = higher value; B-score at 10 µM; AID 2648;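 active = fluorescence ratio B-score, a plate-corrected score, at least three library SD, with initial intensity B-score within 5 SD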
#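 Assay system: stable KCNQ1 CHO-K1 line; medium: assay buffer, equal DMSO in all wells; timing: 90 min dye loading and 20 min compound exposure, both at room temperature; technique: kinetic FluxOR thallium fluorescence, 10-s 1-Hz baseline, 110-s post-stimulus read; read-out basis: B score of baseline-normalized fluorescence ratio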
# KCNK9 inh: inhibitors of human KCNK9 two-pore domain potassium channel; Q9NPC2; HEK293 KCNK9, FluxOR thallium flux fluorescence; stronger effect = lower value; B-score at 10 µM; hit rate 1.2% among 310,000;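 active = ratio B-score over 3 SD below the library mean, with starting fluorescence within 5 SD of its mean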;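 also: negative B-score means less thallium flux so channel inhibition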
# hERG rescue: compounds protecting human hERG from proarrhythmic drug block. Q12809. CHO-hERG, FluxOR thallium flux, dofetilide IC70 present. activation (rescue from dofetilide block), less the hit threshold, % at 10 µM. hit rate 0.51% among 310,000. AID 1511;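 active = activation above the mean of controls blocked by dofetilide plus 5 SD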;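 also: thallium influx through hERG after potassium depolarization seen as dye fluorescence rise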
# KCNK3 inh: human KCNK3 channel inhibition, primary screen. O14649. CHO-KCNK3 thallium flux, FluxOR fluorescence; stronger effect = lower value. B-score at 10 µM. hit rate 0.84% among 340,000;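 active = B-score under library mean minus 4 SD, starting fluorescence ratio at most library mean plus 5 SD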;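 also: more negative B-score means stronger inhibition of thallium flux through KCNK3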
# Target sequence (O14649 whole entry, looked up): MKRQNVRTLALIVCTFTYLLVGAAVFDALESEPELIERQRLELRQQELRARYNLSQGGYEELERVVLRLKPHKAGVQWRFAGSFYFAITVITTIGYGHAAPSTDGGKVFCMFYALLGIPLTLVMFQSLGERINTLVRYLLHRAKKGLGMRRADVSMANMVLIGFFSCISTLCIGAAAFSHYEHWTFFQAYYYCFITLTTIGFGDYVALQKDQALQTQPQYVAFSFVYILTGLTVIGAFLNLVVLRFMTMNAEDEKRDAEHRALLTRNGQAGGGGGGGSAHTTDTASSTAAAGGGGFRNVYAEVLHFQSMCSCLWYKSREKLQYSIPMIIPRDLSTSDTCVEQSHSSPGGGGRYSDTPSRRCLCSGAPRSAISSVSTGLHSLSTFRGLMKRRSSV
# KCNQ1 inh: human KCNQ1 channel inhibition; AID 2642; CHO-K1 KCNQ1, FluxOR thallium flux fluorescence; stronger effect = higher value; B-score at 10 µM; P51787; hit rate 1.3% among 310,000;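 active = compounds whose thallium flux B-score, printed positive for inhibition, exceeds three library SD while starting fluorescence stays within three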;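 also: channel opened by potassium depolarization with thallium stimulus after 20 min compound exposure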
# KCC2 mod: modulators of human KCC2 chloride dependent transport | B-score of Tl+ flux slope (higher = more flux/activation; lower = inhibition) at 10 µM | KCC2 cells, thallium flux FluoZin-2 fluorescence | hit rate 2.2% among 190,000 | AID 1456;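 active = thallium flux slope and its plate-corrected score both differing from the plate sample mean at a set confidence after two filtering rounds, in either direction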;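 also: slope of fluorescence scaled to starting intensity during 10 to 20 s after thallium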
# Active calls of the source: *; i = inactive; · = no result given. Shown are actives, neighbours in structure and some others; about 4.1% of the full set was active somewhere.
SMILES,KCNQ1 pot,KCNK9 inh,hERG rescue,KCNK3 inh,KCNQ1 inh,KCC2 mod
CCCCC(=O)N1CCN(c2nc3ccc(OCC)cc3s2)CC1,i,i,-2.8,i,i,·
CCOC(=O)c1c(C)[nH]c(C(=O)CN(C)CC(=O)Nc2ccccc2C(F)(F)F)c1C,·,·,·,-8.77*,·,·
O=C(Nc1ccc(C(O)(C(F)(F)F)C(F)(F)F)cc1)c1ccc(Cl)c([N+](=O)[O-])c1,i,i,-49.9,i,6*,-0.149
CCC(=O)N1c2ccc(C)cc2C2=NNC(=S)NC21O (centres undefined),i,i,1.3,i,i,5.36*
O=[N+]([O-])c1ccc(N/N=C2\CC3CC=CC23)c([N+](=O)[O-])c1 (centres undefined),i,i,-15.4,i,9*,-0.909
CCN1CC=C2C(C#N)=C(N)C(C#N)(C#N)C(CCc3ccccc3)C2C1 (centres undefined),·,·,·,i,·,-0.477
COc1ccc(N=C2S/C(=C\c3ccc(Cl)c([N+](=O)[O-])c3)C(=O)N2CCN(C)C)cc1,i,i,-35.0,i,10*,·
N#CC1=C(N)Oc2ccc3ccc(O)cc3c2C1c1cccnc1 (centres undefined),i,i,-3.8,i,i,-0.376
COC(=O)c1cc(COc2ccc3oc(C)c(C(=O)OC)c3c2)c(C)o1,i,i,-7.4,i,i,-0.629
O=C(NN1C(=O)CSC1=S)C(=O)NN1C(=O)CSC1=S,i,i,5.2*,i,i,-0.744
Cc1ccc(C)c(NC(=S)NNC(=O)c2csc3c2CCC(C)C3)c1 (centres undefined),19*,i,6.8*,i,i,21.3*
COc1cccc(C(=O)Nc2nc(-c3ccncc3)cs2)c1,i,i,-8.0,i,i,-0.489
Cc1csc2ncc(C(=O)N3CCCc4ccccc43)c(=O)n12,i,i,-3.3,i,i,0.228
O=C(NCCCN1CCOCC1)NC12CC3CC(CC(C3)C1)C2,i,i,-6.6,i,6*,-0.685
FC(F)(F)c1cnc(NNC(=S)Nc2ccccc2Cl)c(Cl)c1,i,i,-9.8,i,i,28.9*
C=CCn1c(SC(C)C(=O)NCCC2=CCCCC2)nc2ccccc2c1=O (centres undefined),i,i,-8.3,i,i,-0.752
CCc1cc(C(=O)NNC(=S)Nc2cc(C)ccc2C)cs1,i,i,-3.0,i,i,10.2*
CC1=CC(c2ccccc2)n2ncnc2N1 (centres undefined),i,i,-5.2,i,i,·
O=C(Oc1c(Br)cc([N+](=O)[O-])cc1Br)c1cccnc1,i,i,-12.7,i,7*,-1.83
CCC(=O)Nc1cc(Cl)ccc1C(=O)O,i,i,-8.3,i,i,-1.03
O=C(CNCC1CCCCC1)Nc1ccc(OC(F)(F)F)cc1,20*,i,-20.3,i,i,0.521
Nn1c(Cc2ccccc2)nnc1Cc1ccccc1,·,·,·,i,·,·
O=C(/C=C/c1ccccc1)NCC(=O)N/N=C/c1ccco1,i,i,-5.5,i,i,·
CCOP(=O)(OCC)C(NC(=O)Nc1cccc(Cl)c1)c1ccccc1 (centres undefined),i,i,-12.9,i,i,0.128
CCOc1ccc(/C=C2\CCCc3c2nc2ccccc2c3C(=O)O)cc1OC,i,i,-52.5,i,19*,·
SMILES,KCNQ1 pot,KCNK9 inh,hERG rescue,KCNK3 inh,KCNQ1 inh,KCC2 mod
CCOc1ccc(NC(=O)CN(c2ccc([N+](=O)[O-])cc2)S(=O)(=O)c2ccccc2)cc1,i,i,-9.5,i,6*,-3.14
O=S(=O)(c1ccccc1Cl)N1CCC(Cc2ccccc2)CC1,i,i,-17.9,i,6*,·
Cc1cc(C)cc(N(C(=O)CCC(=O)Nc2cc(C)on2)C(C(=O)NC2CCCC2)c2ccco2)c1 (centres undefined),i,i,-9.5,i,i,0.42
O=C(COC(=O)CN1C(=O)COc2ccccc21)NC1CCCCC1,i,i,-9.3,i,i,·
CN(CC(=O)Nc1cccc(F)c1)CC(=O)Nc1cccc(S(=O)(=O)N(C)c2ccccc2)c1,·,·,·,-9.32*,·,·
COc1ccc(NC(=O)c2c(Nc3ccccc3)sc(C(=O)c3ccc(F)cc3)c2N)cc1,i,i,-6.3,i,i,-1.21
CC1CN(c2nc3ccccc3nc2C(C#N)C(=O)NCc2ccc3c(c2)OCO3)CC(C)O1 (centres undefined),23*,i,-18.7,i,i,-1.36
COc1cccc2c1c(NC(=O)c1cc(C)on1)nn2C,i,i,-7.5,i,i,0.455
Cc1ccc(S(=O)(=O)c2c(N)n(Cc3ccco3)c3nc4ccccc4nc23)cc1C,i,i,-11.3,i,14*,-0.385
CCCn1c(C)cc(C(=O)COC(=O)c2cc(S(=O)(=O)NCC(C)C)c(Cl)cc2Cl)c1C,i,-6.99*,-8.8,i,i,-0.445
CCCCCCc1nc2c(=O)[nH]c3ccccc3c2o1,i,i,6.2*,i,i,0.945
CCOC(=O)C1CCCN(C(=O)/C=C/c2cc(OC)c(OC)c(OC)c2)C1 (centres undefined),i,i,-8.5,i,i,0.903
Cc1cccc(-c2noc(CN(C(=O)c3ccc(Br)o3)C(C)C)n2)c1,i,i,-10.4,i,i,·
C/C(=N\NC(=O)CNc1ccccc1Cl)C(C)(C)C,i,i,-2.1,i,i,0.682
OCc1nc2ccccc2n1CCCOc1ccc(Br)cc1,i,i,-18.1,i,i,-2.91*
O=C(N/C(=C\c1ccc(-c2ccccc2)o1)C(=O)N1CCOCC1)c1ccccc1,·,·,·,i,·,-7.25*
CCCCOC(=O)c1ccc(NC(=O)/C=C/c2cccs2)cc1,i,i,-13.5,i,13*,2.03
COC(=O)c1sc(S(=O)(=O)NC(Cc2ccccc2)C(=O)O)c(C(=O)OC)c1C (centres undefined),·,·,·,i,·,·
COc1ccc(N(Cc2cc3cccc(C)c3[nH]c2=O)S(=O)(=O)c2ccc(Cl)cc2)cc1,i,-7.5*,-9.1,i,i,·
Cc1ccc(C2=NN(C(=O)c3ccccc3F)C(c3ccccc3F)C2)cc1 (centres undefined),i,i,-5.0,i,7*,·
COC(=O)c1c(NC(=O)C2CCCCC2)sc2c1CCN(C(C)C)C2,i,i,-10.1,i,i,·
CN(CCc1ccccn1)c1ccccc1,·,·,·,i,·,·
Cc1ccc(Oc2cc(NC(=O)CCCn3nc([N+](=O)[O-])c(Cl)c3C)cc([N+](=O)[O-])c2)cc1,i,i,-12.9,i,7*,0.529
